The values below come from ChEMBL document CHEMBL1154500, “Mechanism-based inhibitors of MenE, an acyl-CoA synthetase involved in bacterial menaquinone biosynthesis” (Bioorg Med Chem Lett, 2008).

Test [1] can be described thus: Inhibition of Escherichia coli Histidine6-tagged 20 nM MenE expressed in Escherichia coli BL21 cells coexpressing Mycobacterium tuberculosis Histidine6-tagged 7.2 uM MenB assessed as formation of DHNA-CoA by coupled assay. The procedure, abridged: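 Coupled MenE–MenB assay. E. coli MenE and M. tuberculosis MenB each carried an N-terminal His6 tag, were expressed separately in E. coli BL21, and were affinity-purified. Reactions contained MenB (7.2 μM), ATP, CoA and OSB (each 240 μM), and inhibitor (0–200 μM), and were started by adding MenE (20 nM final). DHNA-CoA formation was followed at 392 nm to derive IC50.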

Test [2] in a line: Inhibition of Escherichia coli Histidine6-tagged 5 uM MenE expressed in Escherichia coli BL21 cells coexpressing Mycobacterium tuberculosis Histidine6-tagged 100 nM MenB assessed as formation of DHNA-CoA by coupled assay. The procedure, abridged:
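Counter-assay in the coupled format using separately purified His6-tagged E. coli MenE and M. tuberculosis MenB. MenB was limiting (100 nM) and MenE in excess (5 μM), to test for direct MenB inhibition. The read-out was DHNA-CoA formation.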

The test system of test [3] is Mycolicibacterium smegmatis. Description: Growth inhibition of Mycobacterium smegmatis upto 300 uM. In kind it is functional, organism-based.

Calls of active or inactive are those of the source. The calls are words filed in the database; no cut-off is given here.

As a reminder, the IC50 is the midpoint of a concentration-inhibition curve. Take `C=C(CCC(=O)NS(=O)(=O)NC[C@H]1O[C@@H](n2cnc3c(N)ncnc32)[C@H](O)[C@@H]1O)c1ccccc1C(=O)OC`: the IC50 in test [1] is above 200 µM. The inhibition entry in test [2] and in test [3] was “inactive” each time.
In the case of `COC(=O)c1ccccc1C(=O)CCC(=O)NS(=O)(=O)OC[C@H]1O[C@@H](n2cnc3c(N)ncnc32)[C@H](O)[C@@H]1O`, in test [1], the 50% inhibitory concentration (IC50) was determined as 38 µM. For the same compound, the inhibition result in test [2] and in test [3] was “inactive” throughout.
For `C=C(CCC(=O)NS(=O)(=O)OC[C@H]1O[C@@H](n2cnc3c(N)ncnc32)[C@H](O)[C@@H]1O)c1ccccc1C(=O)OC`, the IC50 in test [1] is above 200 µM. Besides, the inhibition result in test [2] and in test [3] was “inactive” each time.
On to `COC(=O)c1ccccc1C(=O)CCC(=O)NS(=O)(=O)NC[C@H]1O[C@@H](n2cnc3c(N)ncnc32)[C@H](O)[C@@H]1O`, for which the IC50 in test [1] was 34.1 µM. The inhibition result in test [2] and in test [3] was “inactive” each time.
Turning to `COC(=O)c1ccccc1C(=O)CC/C=C/S(=O)(=O)NC[C@H]1O[C@@H](n2cnc3c(N)ncnc32)[C@H](O)[C@@H]1O`, the IC50 in test [1] came to 5.7 µM. Also, the inhibition result in test [2] and in test [3] was “inactive” throughout.
Take `C=C(CC/C=C/S(=O)(=O)NC[C@H]1O[C@@H](n2cnc3c(N)ncnc32)[C@H](O)[C@@H]1O)c1ccccc1C(=O)OC`: the IC50 in test [1] is above 200 µM. Also, the inhibition result in test [2] and in test [3] was “inactive” throughout.
